Experimental data as given in ChEMBL document CHEMBL1124366, “Synthesis and biological properties of N63-carboxamides of teicoplanin antibiotics. Structure-activity relationships” (J Med Chem, 1989).
Converted amounts (≈) assume the structure as drawn.

Tests used:
Type in all cases: functional
Escherichia coli = experiment: In vitro minimum inhibitory concentration against Escherichia coli SKF 12140
Streptococcus pyogenes [1] = experiment: Subcutaneously administration into mice infected with Streptococcus pyogenes C 203; conditions: sc
Summary of the method: (§1)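 Mice (five per treatment group, five groups) infected intraperitoneally with about 10⁵ cells of Strep. pyogenes C 203, about 100× the LD50. ED50 (mg/kg) was calculated from the percentage of mice surviving at each dose on day 7.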

Pseudomonas aeruginosa = experiment: In vitro minimum inhibitory concentration against Pseudomonas aeruginosa ATCC 10145
[2] = system: Staphylococcus epidermidis; experiment: In vitro minimum inhibitory concentration against Staphylococcus epidermis ATCC 12228
Staphylococcus aureus = experiment: In vitro minimum inhibitory concentration against Staphylococcus aureus Tour
Streptococcus pneumoniae = experiment: In vitro minimum inhibitory concentration against Streptococcus pneumoniae UC41
Streptococcus pyogenes [3] = experiment: In vitro minimum inhibitory concentration against Streptococcus pyogenes C 203
Enterococcus faecalis = experiment: In vitro minimum inhibitory concentration against Streptococcus faecalis ATCC 7080
Proteus vulgaris = experiment: In vitro minimum inhibitory concentration against Proteus vulgaris X 19 ATCC 881
Streptococcus pyogenes [4] = experiment: In vivo effective dose given perorally to mice infected with Streptococcus pyogenes C 203; conditions: po; summary of the method: as §1
[5] = system: Staphylococcus haemolyticus; experiment: In vitro minimum inhibitory concentration against Staphylococcus hemolyticus 602 cell line; conditions: strain 602

SMILES	MIC (Escherichia coli) [µg/mL]	MIC (Pseudomonas aeruginosa) [µg/mL]	MIC [2] [µg/mL]	MIC (Staphylococcus aureus) [µg/mL]	MIC (Streptococcus pneumoniae) [µg/mL]	MIC (Streptococcus pyogenes [3]) [µg/mL]	MIC (Enterococcus faecalis) [µg/mL]	MIC (Proteus vulgaris) [µg/mL]	ED50 (Streptococcus pyogenes [1]) [mg/kg]	ED50 (Streptococcus pyogenes [4]) [mg/kg]	MIC [5] [µg/mL]
N[C@H]1C(=O)N[C@@H]2Cc3ccc(c(Cl)c3)Oc3cc4cc(c3O)Oc3ccc(cc3Cl)[C@@H](O)[C@@H]3NC(=O)[C@H](NC(=O)[C@@H]4NC(=O)[C@@H](NC2=O)c2cc(O)cc(c2)Oc2cc1ccc2O)c1ccc(O)c(c1)-c1c(O)cc(O)cc1[C@@H](C(=O)NCCCCCC(=O)N[C@@H]1[C@@H](O)[C@@H](O)[C@@H](CO)O[C@H]1O)NC3=O	64 (≈ 43.4 µM)	> 128	0.06 (≈ 0.0407 µM)	0.12 (≈ 0.0815 µM)	0.25 (≈ 0.17 µM)	0.12 (≈ 0.0815 µM)	0.25 (≈ 0.17 µM)	> 128	2.9	–	–
N[C@H]1C(=O)N[C@@H]2Cc3ccc(c(Cl)c3)Oc3cc4cc(c3O)Oc3ccc(cc3Cl)[C@@H](O)[C@@H]3NC(=O)[C@H](NC(=O)[C@@H]4NC(=O)[C@@H](NC2=O)c2cc(O)cc(c2)Oc2cc1ccc2O)c1ccc(O)c(c1)-c1c(O)cc(O)cc1[C@@H](C(=O)NC1CN2CCC1CC2)NC3=O (some centres undefined)	8 (≈ 6.12 µM)	32 (≈ 24.5 µM)	0.06 (≈ 0.0459 µM)	0.12 (≈ 0.0918 µM)	0.06 (≈ 0.0459 µM)	0.06 (≈ 0.0459 µM)	0.12 (≈ 0.0918 µM)	64 (≈ 49 µM)	0.46	–	–
CCCCN(CCCC)CCCNC(=O)[C@H]1NC(=O)[C@H]2NC(=O)[C@H](NC(=O)[C@@H]3NC(=O)[C@H]4NC(=O)[C@@H](Cc5ccc(c(Cl)c5)Oc5cc3cc(c5O)Oc3ccc(cc3Cl)[C@H]2O)NC(=O)[C@H](N)c2ccc(O)c(c2)Oc2cc(O)cc4c2)c2ccc(O)c(c2)-c2c(O)cc(O)cc21	8 (≈ 5.85 µM)	64 (≈ 46.8 µM)	0.06 (≈ 0.0439 µM)	0.12 (≈ 0.0878 µM)	0.12 (≈ 0.0878 µM)	0.06 (≈ 0.0439 µM)	0.12 (≈ 0.0878 µM)	32 (≈ 23.4 µM)	0.72	–	–
CC(=O)N[C@@H]1[C@H](O[C@@H]2c3ccc(c(Cl)c3)Oc3cc4cc(c3O[C@@H]3O[C@@H](CO)[C@@H](O)[C@H](O)[C@@H]3NC(=O)CCCCCCC(C)C)Oc3ccc(cc3Cl)C[C@H]3NC(=O)[C@H](N)c5ccc(O)c(c5)Oc5cc(O)cc(c5)[C@H](NC3=O)C(=O)N[C@H]4C(=O)N[C@H]3C(=O)N[C@@H]2C(=O)N[C@H](C(=O)NCCCCN)c2cc(O)cc(O[C@H]4O[C@H](CO)[C@@H](O)[C@@H](O)[C@@H]4O)c2-c2cc3ccc2O)O[C@@H](CO)[C@@H](O)[C@@H]1O	–	–	0.06 (≈ 0.0308 µM)	0.12 (≈ 0.0615 µM)	0.12 (≈ 0.0615 µM)	0.06 (≈ 0.0308 µM)	0.12 (≈ 0.0615 µM)	–	0.07	90	0.12 (≈ 0.0615 µM)
CCNCCNC(=O)[C@H]1NC(=O)[C@H]2NC(=O)[C@H](NC(=O)[C@@H]3NC(=O)[C@H]4NC(=O)[C@@H](Cc5ccc(c(Cl)c5)Oc5cc3cc(c5O[C@@H]3O[C@@H](CO)[C@@H](O)[C@H](O)[C@@H]3NC(=O)CCCCCCC(C)C)Oc3ccc(cc3Cl)[C@H]2O[C@@H]2O[C@@H](CO)[C@@H](O)[C@H](O)[C@@H]2NC(C)=O)NC(=O)[C@H](N)c2ccc(O)c(c2)Oc2cc(O)cc4c2)c2ccc(O)c(c2)-c2c(O[C@H]3O[C@H](CO)[C@@H](O)[C@@H](O)[C@@H]3O)cc(O)cc21	–	–	0.06 (≈ 0.0308 µM)	0.12 (≈ 0.0615 µM)	0.12 (≈ 0.0615 µM)	0.06 (≈ 0.0308 µM)	0.12 (≈ 0.0615 µM)	–	0.18	300	0.12 (≈ 0.0615 µM)
CNCCNC(=O)[C@H]1NC(=O)[C@H]2NC(=O)[C@H](NC(=O)[C@@H]3NC(=O)[C@H]4NC(=O)[C@@H](Cc5ccc(c(Cl)c5)Oc5cc3cc(c5O[C@@H]3O[C@@H](CO)[C@@H](O)[C@H](O)[C@@H]3NC(=O)CCCCCCC(C)C)Oc3ccc(cc3Cl)[C@H]2O[C@@H]2O[C@@H](CO)[C@@H](O)[C@H](O)[C@@H]2NC(C)=O)NC(=O)[C@H](N)c2ccc(O)c(c2)Oc2cc(O)cc4c2)c2ccc(O)c(c2)-c2c(O[C@H]3O[C@H](CO)[C@@H](O)[C@@H](O)[C@@H]3O)cc(O)cc21	–	–	0.12 (≈ 0.062 µM)	0.12 (≈ 0.062 µM)	0.12 (≈ 0.062 µM)	0.06 (≈ 0.031 µM)	0.12 (≈ 0.062 µM)	–	0.08	173	0.12 (≈ 0.062 µM)
CC(=O)N[C@@H]1[C@H](O[C@@H]2c3ccc(c(Cl)c3)Oc3cc4cc(c3O[C@@H]3O[C@@H](CO)[C@@H](O)[C@H](O)[C@@H]3NC(=O)CCCCCCC(C)C)Oc3ccc(cc3Cl)C[C@H]3NC(=O)[C@H](N)c5ccc(O)c(c5)Oc5cc(O)cc(c5)[C@H](NC3=O)C(=O)N[C@H]4C(=O)N[C@H]3C(=O)N[C@@H]2C(=O)N[C@H](C(=O)NCCCN)c2cc(O)cc(O[C@H]4O[C@H](CO)[C@@H](O)[C@@H](O)[C@@H]4O)c2-c2cc3ccc2O)O[C@@H](CO)[C@@H](O)[C@@H]1O	–	–	0.06 (≈ 0.031 µM)	0.12 (≈ 0.062 µM)	0.12 (≈ 0.062 µM)	0.03 (≈ 0.0155 µM)	0.12 (≈ 0.062 µM)	–	0.08	89.6	0.12 (≈ 0.062 µM)
CC(=O)N[C@@H]1[C@H](O[C@@H]2c3ccc(c(Cl)c3)Oc3cc4cc(c3O[C@@H]3O[C@@H](CO)[C@@H](O)[C@H](O)[C@@H]3NC(=O)CCCCCCC(C)C)Oc3ccc(cc3Cl)C[C@H]3NC(=O)[C@H](N)c5ccc(O)c(c5)Oc5cc(O)cc(c5)[C@H](NC3=O)C(=O)N[C@H]4C(=O)N[C@H]3C(=O)N[C@@H]2C(=O)N[C@H](C(=O)NCCN(C)C)c2cc(O)cc(O[C@H]4O[C@H](CO)[C@@H](O)[C@@H](O)[C@@H]4O)c2-c2cc3ccc2O)O[C@@H](CO)[C@@H](O)[C@@H]1O	–	–	0.06 (≈ 0.0308 µM)	0.12 (≈ 0.0615 µM)	0.06 (≈ 0.0308 µM)	0.06 (≈ 0.0308 µM)	0.12 (≈ 0.0615 µM)	–	0.09	140	0.12 (≈ 0.0615 µM)
CCN(CC)CCCNC(=O)[C@H]1NC(=O)[C@H]2NC(=O)[C@H](NC(=O)[C@@H]3NC(=O)[C@H]4NC(=O)[C@@H](Cc5ccc(c(Cl)c5)Oc5cc3cc(c5O[C@@H]3O[C@@H](CO)[C@@H](O)[C@H](O)[C@@H]3NC(=O)CCCCCCC(C)C)Oc3ccc(cc3Cl)[C@H]2O[C@@H]2O[C@@H](CO)[C@@H](O)[C@H](O)[C@@H]2NC(C)=O)NC(=O)[C@H](N)c2ccc(O)c(c2)Oc2cc(O)cc4c2)c2ccc(O)c(c2)-c2c(O[C@H]3O[C@H](CO)[C@@H](O)[C@@H](O)[C@@H]3O)cc(O)cc21	–	–	0.12 (≈ 0.0602 µM)	0.12 (≈ 0.0602 µM)	0.06 (≈ 0.0301 µM)	0.06 (≈ 0.0301 µM)	0.12 (≈ 0.0602 µM)	–	0.05	90	0.12 (≈ 0.0602 µM)
CC(=O)N[C@@H]1[C@H](O[C@@H]2c3ccc(c(Cl)c3)Oc3cc4cc(c3O[C@@H]3O[C@@H](CO)[C@@H](O)[C@H](O)[C@@H]3NC(=O)CCCCCCC(C)C)Oc3ccc(cc3Cl)C[C@H]3NC(=O)[C@H](N)c5ccc(O)c(c5)Oc5cc(O)cc(c5)[C@H](NC3=O)C(=O)N[C@H]4C(=O)N[C@H]3C(=O)N[C@@H]2C(=O)N[C@H](C(=O)NCCCCCCCN(C)C)c2cc(O)cc(O[C@H]4O[C@H](CO)[C@@H](O)[C@@H](O)[C@@H]4O)c2-c2cc3ccc2O)O[C@@H](CO)[C@@H](O)[C@@H]1O	–	–	0.12 (≈ 0.0594 µM)	0.12 (≈ 0.0594 µM)	0.12 (≈ 0.0594 µM)	0.06 (≈ 0.0297 µM)	0.12 (≈ 0.0594 µM)	–	0.18	> 300	0.5 (≈ 0.248 µM)

Now those with a lower MIC [2], led by results:

MIC (Escherichia coli) [µg/mL]	MIC (Pseudomonas aeruginosa) [µg/mL]	MIC [2] [µg/mL]	MIC (Staphylococcus aureus) [µg/mL]	MIC (Streptococcus pneumoniae) [µg/mL]	MIC (Streptococcus pyogenes [3]) [µg/mL]	MIC (Enterococcus faecalis) [µg/mL]	MIC (Proteus vulgaris) [µg/mL]	SMILES	ED50 (Streptococcus pyogenes [1]) [mg/kg]	ED50 (Streptococcus pyogenes [4]) [mg/kg]	MIC [5] [µg/mL]
8 (≈ 6.1 µM)	32 (≈ 24.4 µM)	0.03 (≈ 0.0229 µM)	0.12 (≈ 0.0915 µM)	0.12 (≈ 0.0915 µM)	0.06 (≈ 0.0458 µM)	0.12 (≈ 0.0915 µM)	32 (≈ 24.4 µM)	CCN(CC)CCCNC(=O)[C@H]1NC(=O)[C@H]2NC(=O)[C@H](NC(=O)[C@@H]3NC(=O)[C@H]4NC(=O)[C@@H](Cc5ccc(c(Cl)c5)Oc5cc3cc(c5O)Oc3ccc(cc3Cl)[C@H]2O)NC(=O)[C@H](N)c2ccc(O)c(c2)Oc2cc(O)cc4c2)c2ccc(O)c(c2)-c2c(O)cc(O)cc21	0.18	–	–
16 (≈ 12.5 µM)	32 (≈ 25 µM)	0.03 (≈ 0.0234 µM)	0.06 (≈ 0.0468 µM)	0.12 (≈ 0.0937 µM)	0.12 (≈ 0.0937 µM)	0.12 (≈ 0.0937 µM)	64 (≈ 50 µM)	CN1CCN(C(=O)[C@H]2NC(=O)[C@H]3NC(=O)[C@H](NC(=O)[C@@H]4NC(=O)[C@H]5NC(=O)[C@@H](Cc6ccc(c(Cl)c6)Oc6cc4cc(c6O)Oc4ccc(cc4Cl)[C@H]3O)NC(=O)[C@H](N)c3ccc(O)c(c3)Oc3cc(O)cc5c3)c3ccc(O)c(c3)-c3c(O)cc(O)cc32)CC1	0.95	–	–
8 (≈ 6.18 µM)	64 (≈ 49.4 µM)	0.016 (≈ 0.0124 µM)	0.06 (≈ 0.0463 µM)	0.12 (≈ 0.0927 µM)	0.06 (≈ 0.0463 µM)	0.12 (≈ 0.0927 µM)	64 (≈ 49.4 µM)	N[C@H]1C(=O)N[C@@H]2Cc3ccc(c(Cl)c3)Oc3cc4cc(c3O)Oc3ccc(cc3Cl)[C@@H](O)[C@@H]3NC(=O)[C@H](NC(=O)[C@@H]4NC(=O)[C@@H](NC2=O)c2cc(O)cc(c2)Oc2cc1ccc2O)c1ccc(O)c(c1)-c1c(O)cc(O)cc1[C@@H](C(=O)NCCN1CCCC1)NC3=O	1.6	–	–
16 (≈ 12.6 µM)	64 (≈ 50.5 µM)	0.016 (≈ 0.0126 µM)	0.06 (≈ 0.0473 µM)	0.12 (≈ 0.0946 µM)	0.12 (≈ 0.0946 µM)	0.12 (≈ 0.0946 µM)	64 (≈ 50.5 µM)	N[C@H]1C(=O)N[C@@H]2Cc3ccc(c(Cl)c3)Oc3cc4cc(c3O)Oc3ccc(cc3Cl)[C@@H](O)[C@@H]3NC(=O)[C@H](NC(=O)[C@@H]4NC(=O)[C@@H](NC2=O)c2cc(O)cc(c2)Oc2cc1ccc2O)c1ccc(O)c(c1)-c1c(O)cc(O)cc1[C@@H](C(=O)N1CCOCC1)NC3=O	1.02	–	–
